Results: ChEMBL document CHEMBL1132974 (J Med Chem, 2000)
“And” between values parts separate entries of the source, which are not always exact repeats. Identical values can stand only once.

How the values were obtained:
[1] = species: Cavia porcellus; test: (§1) Effective concentration for agonism activity in Endothelium-Denuded guinea pig aortic segment; conditions: Aorta, read-out: Log EC50 (converted)
[2] = species: Cavia porcellus; test: Effective concentration for agonism activity in guinea pig ileal whole segment; conditions: read-out: Log EC50 (converted)
[3] = species: Cavia porcellus; test: (§2) Effective concentration for agonism activity in endothelium-denuded guinea pig aortic segment; conditions: Aorta, read-out: Log EC50 (converted)
[4] = species: Rattus norvegicus; test: tissue or blood; conditions: Aorta, read-out: Log EC50 (converted)
[5] = biological target: Histamine H1 receptor (Cavia porcellus) (UniProt P31389); test: Negative logarithm of receptor dissociation constant Kp was reported; type: functional
Sequence of Histamine H1 receptor (Cavia porcellus) (P31389 whole entry): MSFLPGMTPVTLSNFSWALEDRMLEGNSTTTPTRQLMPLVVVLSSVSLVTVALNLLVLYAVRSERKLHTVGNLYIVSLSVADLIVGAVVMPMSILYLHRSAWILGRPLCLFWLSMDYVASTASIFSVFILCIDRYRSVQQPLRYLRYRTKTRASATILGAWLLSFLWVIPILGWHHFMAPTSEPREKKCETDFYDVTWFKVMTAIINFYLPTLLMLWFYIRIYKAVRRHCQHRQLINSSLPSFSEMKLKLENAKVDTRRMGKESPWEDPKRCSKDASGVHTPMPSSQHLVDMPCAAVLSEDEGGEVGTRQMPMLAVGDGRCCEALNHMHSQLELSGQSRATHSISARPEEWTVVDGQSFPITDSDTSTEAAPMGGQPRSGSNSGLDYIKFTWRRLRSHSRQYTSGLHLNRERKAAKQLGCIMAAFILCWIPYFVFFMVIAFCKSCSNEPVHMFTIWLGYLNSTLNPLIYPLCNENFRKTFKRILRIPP
Procedure, shortened: (§3)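 Guinea-pig ileum (0.1 µM atropine, 37 °C Tyrode's). […] Where several partial-agonist concentrations were used, the overall value comes from a Kaumann-Marano plot with slope constrained to unity.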

[6] = biological target: Histamine H1 receptor (Cavia porcellus) (UniProt P31389); test: Intrinsic activity was reported at a concentration of 10 uM; type: functional
[7] = biological target: Histamine H1 receptor (Cavia porcellus) (UniProt P31389); test: Intrinsic activity was reported in endothelium-denuded guinea pig(pre contracted with PGF-2 alpha) at a concentration of 10 uM; type: functional
Procedure, shortened: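 Endothelium-denuded guinea-pig aortic rings, set up as in the contraction assay, challenged twice with PGF2α (10 µM). Rings were precontracted with a threshold PGF2α level (usually 0.4–1.5 µM, 10–20% of the 10 µM response).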

[8] = biological target: Histamine H1 receptor (Cavia porcellus) (UniProt P31389); test: Intrinsic activity was reported in guinea pig ileal whole segment.; type: functional
[9] = biological target: Histamine H1 receptor (Cavia porcellus) (UniProt P31389); test: Relative potency was recorded in endothelium-denuded guinea pig; value ranges from 5.68 to 5.93; type: functional
Procedure, shortened: (§4)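 Guinea-pig thoracic aortic rings (2–4 mm), endothelium rubbed off, isometric (10 mN), modified Krebs-Henseleit (1.80 mM Ca2+), 37 °C. Cimetidine, corticosterone and cocaine (30 µM each), prazosin and yohimbine (0.3 µM each) and propranolol (0.1 µM) were present. […] The pEC50 shift was corrected using untreated control preparations.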

[10] = biological target: Histamine H1 receptor (Rattus norvegicus) (UniProt P31390); test: The compound was evaluated for intrinsic activity i.e. maximum histamine controls relative to contraction evoked by 10 uM PGF2-alpha in relaxed rat aortic rings; type: functional, tissue-based; conditions: Aorta
Target sequence in this assay (P31390 whole entry): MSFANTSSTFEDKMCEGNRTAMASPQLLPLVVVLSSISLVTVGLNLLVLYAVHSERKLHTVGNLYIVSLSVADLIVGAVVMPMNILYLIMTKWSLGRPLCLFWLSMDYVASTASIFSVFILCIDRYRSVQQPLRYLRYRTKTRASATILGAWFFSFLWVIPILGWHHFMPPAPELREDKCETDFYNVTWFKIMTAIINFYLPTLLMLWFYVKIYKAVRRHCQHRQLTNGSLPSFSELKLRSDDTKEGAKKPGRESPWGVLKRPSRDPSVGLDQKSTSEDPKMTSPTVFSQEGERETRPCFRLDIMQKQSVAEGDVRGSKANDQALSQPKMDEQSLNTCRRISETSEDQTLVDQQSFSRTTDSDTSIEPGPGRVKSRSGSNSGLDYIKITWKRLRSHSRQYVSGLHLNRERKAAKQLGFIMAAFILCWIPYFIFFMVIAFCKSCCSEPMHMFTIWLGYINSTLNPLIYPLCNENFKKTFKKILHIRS

[11] = biological target: Histamine H1 receptor (Rattus norvegicus) (UniProt P31390); test: Relative potency was recorded in relaxed rat aortic rings; value ranges from […] to […]; type: functional, tissue-based; conditions: Aorta
Target sequence in this assay (P31390 whole entry): as above

[12] = biological target: Histamine H1 receptor (Cavia porcellus) (UniProt P31389); test: pA2 was recorded in endothelium-denuded guinea pig(pre contracted with PGF-2 alpha).value ranges from 5.66 to 6.19
[13] = biological target: T1, Alpha-1D adrenergic receptor (Rattus norvegicus, UniProt P23944); test: Compound was evaluated for its antagonist affinity towards Alpha-1D adrenergic receptor of rat; type: functional; conditions: read-out: pA2 (converted)
T1 sequence (P23944 whole entry): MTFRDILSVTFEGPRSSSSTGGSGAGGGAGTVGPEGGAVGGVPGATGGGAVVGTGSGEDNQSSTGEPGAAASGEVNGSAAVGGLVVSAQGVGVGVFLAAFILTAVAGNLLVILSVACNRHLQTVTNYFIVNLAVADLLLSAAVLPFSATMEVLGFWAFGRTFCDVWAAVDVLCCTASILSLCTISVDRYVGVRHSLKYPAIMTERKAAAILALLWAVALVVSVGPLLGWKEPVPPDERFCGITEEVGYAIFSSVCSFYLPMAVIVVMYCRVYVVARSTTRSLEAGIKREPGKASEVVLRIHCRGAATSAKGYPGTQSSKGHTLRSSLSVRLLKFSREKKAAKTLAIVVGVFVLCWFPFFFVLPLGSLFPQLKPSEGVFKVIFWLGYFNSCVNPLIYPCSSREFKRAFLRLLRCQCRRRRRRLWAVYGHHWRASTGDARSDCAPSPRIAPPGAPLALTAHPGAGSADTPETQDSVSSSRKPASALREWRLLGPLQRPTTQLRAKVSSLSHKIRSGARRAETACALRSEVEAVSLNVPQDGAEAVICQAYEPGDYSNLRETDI
Procedure, shortened: (§5)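 Functional antagonism in rat tissues: α1D (thoracic aorta), 5-HT2A (tail artery), 5-HT4 (oesophageal tunica muscularis mucosae). Results are given as apparent pA2 from single-concentration rightward shifts, or pD'2 when only curve depression occurred.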

[14] = biological target: Beta-1 adrenergic receptor (Cavia porcellus, UniProt B0FL73); test: Compound was evaluated for its antagonist affinity towards Beta-1 adrenergic receptor of guinea pig; type: functional; conditions: read-out: pA2 (converted)
Sequence of Beta-1 adrenergic receptor (B0FL73 whole entry): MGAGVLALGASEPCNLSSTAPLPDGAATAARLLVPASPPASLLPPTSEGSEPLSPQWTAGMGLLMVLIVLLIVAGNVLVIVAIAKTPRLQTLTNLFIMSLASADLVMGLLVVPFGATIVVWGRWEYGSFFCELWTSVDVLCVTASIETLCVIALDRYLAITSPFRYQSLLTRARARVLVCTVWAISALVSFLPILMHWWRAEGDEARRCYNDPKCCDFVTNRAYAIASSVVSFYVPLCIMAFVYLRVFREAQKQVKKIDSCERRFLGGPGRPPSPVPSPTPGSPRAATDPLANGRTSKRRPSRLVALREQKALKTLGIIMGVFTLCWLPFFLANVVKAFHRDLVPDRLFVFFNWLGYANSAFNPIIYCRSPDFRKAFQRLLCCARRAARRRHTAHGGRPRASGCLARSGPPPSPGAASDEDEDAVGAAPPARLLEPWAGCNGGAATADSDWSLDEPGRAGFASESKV
Procedure, shortened: (§6)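 Functional antagonism assays in guinea-pig tissues, each run with 1 µM mepyramine present: M3 (whole ileum), β1 (right atrium), 5-HT1B (iliac artery), 5-HT3 (quiescent ileal longitudinal muscle with myenteric plexus). Results are given as apparent pA2, or pD'2 when only curve depression occurred.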

[15] = biological target: T2, Histamine H1 receptor (Rattus norvegicus, UniProt P31390); test: Effective concentration for agonism activity in relaxed rat aortic rings with intact endothelium, submaximally precontracted with 15.8 nM U-46,619; type: functional, tissue-based, Aorta
T2 sequence (P31390 whole entry): as the sequence (P31390 whole entry) above

[16] = biological target: Histamine H3 receptor (Cavia porcellus, UniProt Q9JI35); test: Compound was evaluated for its antagonist affinity towards Histamine H3 receptor of guinea pig; type: functional; conditions: read-out: pA2 (converted)
Sequence of Histamine H3 receptor (Q9JI35 whole entry): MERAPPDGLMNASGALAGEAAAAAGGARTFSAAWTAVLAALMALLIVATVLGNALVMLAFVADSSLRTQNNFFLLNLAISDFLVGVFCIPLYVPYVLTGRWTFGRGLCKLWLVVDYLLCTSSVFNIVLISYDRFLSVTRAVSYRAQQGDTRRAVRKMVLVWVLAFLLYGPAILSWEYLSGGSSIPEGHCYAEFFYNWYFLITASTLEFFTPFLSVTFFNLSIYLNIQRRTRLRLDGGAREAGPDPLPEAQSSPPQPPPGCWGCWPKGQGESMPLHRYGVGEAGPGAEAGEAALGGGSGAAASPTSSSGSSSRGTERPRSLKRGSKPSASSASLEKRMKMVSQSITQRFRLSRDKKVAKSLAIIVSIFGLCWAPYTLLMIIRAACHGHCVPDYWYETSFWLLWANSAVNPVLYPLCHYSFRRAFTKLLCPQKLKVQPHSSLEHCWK
Procedure, shortened: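 Electrically stimulated guinea-pig ileal longitudinal muscle with myenteric plexus, isometric (7.5 mN). Cumulative (R)-α-methylhistamine curves were run with and without test compound (20 min), with 1 µM mepyramine present. Values were apparent pA2, or pD'2 where curves were depressed.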

[17] = biological target: T3, Histamine H1 receptor (Cavia porcellus, UniProt P31389); test: Compound was evaluated for mepyramine antagonism effects in guinea pig aorta (contraction) at a mepyramine concentration of 100 nM; type: functional, tissue-based; conditions: read-out: pA2 (converted)
T3 sequence (P31389 whole entry): as the sequence (P31389 whole entry) above
Procedure, shortened: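 Guinea-pig aortic rings with endothelium damaged, isometric (10 mN), 37 °C Krebs-Henseleit. Agonist curves were run with mepyramine (100 nM, about 60 min) after threshold PGF2α precontraction. Apparent pA2 = −log c + log(r−1).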

[18] = biological target: T3, Histamine H1 receptor; test: Antagonism of guinea pig ileum contraction at 100 nM mepyramine; type: functional, tissue-based; conditions: read-out: pA2 (converted)
Procedure, shortened: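 Guinea-pig whole ileal segments (2.0–2.5 cm), isotonic, preload 0.5 g, Tyrode's at 37 °C, 95% O2/5% CO2, with 0.1 µM atropine throughout. […] Apparent pA2 = −log c + log(r−1); full pA2 from Schild plot, slope fixed at 1.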

[19] = biological target: Histamine H2 receptor (Cavia porcellus, UniProt P47747); test: Compound was evaluated for its antagonist affinity towards Histamine H2 receptor of guinea pig; type: functional; conditions: read-out: pA2 (converted)
Sequence of Histamine H2 receptor (P47747 whole entry): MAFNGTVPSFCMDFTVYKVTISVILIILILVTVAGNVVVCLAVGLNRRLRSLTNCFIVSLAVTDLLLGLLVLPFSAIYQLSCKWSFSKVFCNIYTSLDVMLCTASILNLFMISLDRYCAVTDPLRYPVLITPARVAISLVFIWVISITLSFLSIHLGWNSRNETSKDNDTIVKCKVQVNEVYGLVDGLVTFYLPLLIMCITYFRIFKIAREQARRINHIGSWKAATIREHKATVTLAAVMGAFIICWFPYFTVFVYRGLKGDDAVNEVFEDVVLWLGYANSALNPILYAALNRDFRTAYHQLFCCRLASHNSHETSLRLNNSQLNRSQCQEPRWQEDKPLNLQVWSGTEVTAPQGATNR

[20] = biological target: T3, Histamine H1 receptor; test: as §1; type: functional, tissue-based, Aorta; procedure, shortened: as §4
[21] = biological target: T3, Histamine H1 receptor; test: Effective concentration for agonist activity in guinea pig ileum whole segment; type: functional, tissue-based
[22] = biological target: Muscarinic acetylcholine receptor M3 (Cavia porcellus, UniProt Q8VH26); test: Compound was evaluated for its antagonist affinity towards Muscarinic acetylcholine receptor M3 of guinea pig; type: functional; conditions: read-out: pA2 (converted); procedure, shortened: as §6
Sequence of Muscarinic acetylcholine receptor M3 (Q8VH26 whole entry): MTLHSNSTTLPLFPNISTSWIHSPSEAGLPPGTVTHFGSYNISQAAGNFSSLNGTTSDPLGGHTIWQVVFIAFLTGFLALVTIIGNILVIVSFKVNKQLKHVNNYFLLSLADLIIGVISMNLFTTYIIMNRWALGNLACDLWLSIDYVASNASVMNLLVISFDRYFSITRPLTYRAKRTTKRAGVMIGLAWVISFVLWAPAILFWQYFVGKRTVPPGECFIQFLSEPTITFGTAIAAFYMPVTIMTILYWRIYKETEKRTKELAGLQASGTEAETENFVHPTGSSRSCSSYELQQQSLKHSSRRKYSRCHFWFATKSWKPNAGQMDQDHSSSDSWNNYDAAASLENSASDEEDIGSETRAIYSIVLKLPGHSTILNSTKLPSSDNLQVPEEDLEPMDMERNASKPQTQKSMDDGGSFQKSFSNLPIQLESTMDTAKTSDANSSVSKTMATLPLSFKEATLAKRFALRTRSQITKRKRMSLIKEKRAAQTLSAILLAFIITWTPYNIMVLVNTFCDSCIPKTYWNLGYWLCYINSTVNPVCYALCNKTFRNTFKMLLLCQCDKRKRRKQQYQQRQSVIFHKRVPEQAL

[23] = biological target: T2, Histamine H1 receptor; test: Compound was evaluated for mepyramine antagonism effects in rat aorta (relaxation) at a mepyramine concentration of 100 nM; type: functional, tissue-based; conditions: read-out: pA2 (converted)
[24] = biological target: 5-hydroxytryptamine receptor 2A (Rattus norvegicus, UniProt P14842); test: Compound was evaluated for its antagonist affinity towards 5-hydroxytryptamine 2A receptor of rat; type: functional; conditions: read-out: pA2 (converted); procedure, shortened: as §5
Sequence of 5-hydroxytryptamine receptor 2A (P14842 whole entry): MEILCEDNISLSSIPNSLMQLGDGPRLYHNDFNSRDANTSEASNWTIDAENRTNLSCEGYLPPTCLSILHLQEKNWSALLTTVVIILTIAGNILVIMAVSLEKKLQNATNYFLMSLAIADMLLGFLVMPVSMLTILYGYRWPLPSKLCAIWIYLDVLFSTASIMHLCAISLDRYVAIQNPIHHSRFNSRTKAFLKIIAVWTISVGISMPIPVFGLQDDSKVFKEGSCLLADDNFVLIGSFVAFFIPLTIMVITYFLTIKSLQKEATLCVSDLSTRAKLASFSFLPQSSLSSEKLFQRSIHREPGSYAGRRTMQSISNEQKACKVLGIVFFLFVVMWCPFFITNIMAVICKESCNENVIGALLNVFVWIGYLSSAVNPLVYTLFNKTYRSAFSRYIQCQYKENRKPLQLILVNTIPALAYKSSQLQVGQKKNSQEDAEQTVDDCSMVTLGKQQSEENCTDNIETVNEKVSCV

[25] = biological target: 5-hydroxytryptamine receptor 4 (Rattus norvegicus, UniProt Q62758); test: Compound was evaluated for its antagonist affinity towards 5-hydroxytryptamine 4 receptor of rat; type: functional; conditions: read-out: pA2 (converted); procedure, shortened: as §5
Sequence of 5-hydroxytryptamine receptor 4 (Q62758 whole entry): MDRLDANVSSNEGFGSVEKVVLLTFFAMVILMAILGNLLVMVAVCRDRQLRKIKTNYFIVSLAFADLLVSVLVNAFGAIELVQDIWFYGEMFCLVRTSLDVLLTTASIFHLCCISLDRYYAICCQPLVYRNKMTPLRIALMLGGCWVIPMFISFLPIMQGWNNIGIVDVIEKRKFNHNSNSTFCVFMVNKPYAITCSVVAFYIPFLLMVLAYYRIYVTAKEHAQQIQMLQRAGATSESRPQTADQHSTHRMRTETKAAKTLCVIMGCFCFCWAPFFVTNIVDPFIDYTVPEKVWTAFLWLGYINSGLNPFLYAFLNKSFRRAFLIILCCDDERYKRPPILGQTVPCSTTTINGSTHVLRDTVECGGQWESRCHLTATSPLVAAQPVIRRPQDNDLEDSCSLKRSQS

[26] = biological target: 5-hydroxytryptamine receptor 1B (Cavia porcellus); test: Compound was evaluated for its antagonist affinity towards 5-hydroxytryptamine 1B receptor of guinea pig; conditions: read-out: pA2 (converted)
[27] = biological target: Serotonin 3 (5-HT3) receptor; test: Compound was evaluated for its antagonist affinity towards 5-hydroxytryptamine 3 receptor of guinea pig; type: functional, Cavia porcellus; procedure, shortened: as §6
[28] = biological target: Histamine H1 receptor (Rattus norvegicus) (UniProt P31390); test: The compound was evaluated for intrinsic activity in relaxed rat aortic rings with intact endothelium, submaximally precontracted with 15.8 nM U-46,619; type: functional, tissue-based; set-up: unit not given here; conditions: Aorta
Target sequence in this assay (P31390 whole entry): as the sequence (P31390 whole entry) above

[29] = biological target: Histamine H1 receptor (Cavia porcellus) (UniProt P31389); test: Negative logarithm of receptor dissociation constant Kp was reported in guinea pig ileum whole segment; type: functional, tissue-based; procedure, shortened: as §3
[30] = biological target: T3, Histamine H1 receptor; test: as §2; type: functional, tissue-based, Aorta; procedure, shortened: as §4
[31] = biological target: Histamine H1 receptor (Rattus norvegicus) (UniProt P31390); test: Compound was evaluated for mepyramine antagonism effects in rat aorta (relaxation) at a mepyramine concentration of 100 nM; conditions: read-out: pA2 (converted)
Target sequence in this assay (P31390 whole entry, looked up): as the sequence (P31390 whole entry) above

[32] = species: Cavia porcellus; test: Mepyramine concentration required to antagonise histaprodifens compound induced effects in guinea pig or rat assays; type: functional, organism-based
[33] = biological target: Histamine H1 receptor (Cavia porcellus) (UniProt P31389); test: concentration of mepyramine was determined; type: functional
[34] = biological target: Histamine H1 receptor (Cavia porcellus) (UniProt P31389); test: Intrinsic activity was reported in guinea pig ileum whole segment.; type: functional, tissue-based

| Compound | Kb [13] [µM] | Kb [14] [µM] | EC50 [15] [µM] | Kb [16] [µM] | Kb [17] | Kb [19] [µM] | EC50 [20] | EC50 [21] [µM] | Kb [22] [µM] | Kb [24] [µM] | Kb [25] [µM] | Kb [26] [µM] | pA2 [27] | Emax [28] | pKp [29] | also measured |
| --- | --- | --- | --- | --- | --- | --- | --- | --- | --- | --- | --- | --- | --- | --- | --- | --- |
| NCCc1c[nH]cn1 [HISTAMINE] | – | – | – | – | – | – | – | – | – | – | – | – | – | – | – | EC50 [1]: 0.316 µM; EC50 [2]: 0.2 µM; EC50 [3]: 2.24 µM; EC50 [4]: 4.47 µM |
| NCCc1c[nH]c(CCCC(c2ccccc2)c2ccccc2)n1 | – | – | – | – | – | – | – | – | – | – | – | – | – | – | – | pKp [5]: 5.94; Emax [6]: 0; Emax [7]: 0; Emax [8]: 2; pA2 [9]: 5.8; Emax [10]: 0; pA2 [11]: 5.72; pA2 [12]: 5.92 |
| NCCc1cnc(CCC(c2ccccc2)c2ccccc2)[nH]1 | 3.55 | 45.7 | 0.851 | > 1.58 | 0.00158 µM and 0.000977 µM | 34.7 | 1.95 µM and 0.309 µM | 0.182 | 2.82 | 6.46 | > 3.16 | 14.1 | – | – | – | Kb ([18]; in the assay text read “at 1-30 nM mepyramine” for “at 100 nM mepyramine”): 0.000776 µM; Kb [23]: 0.00912 µM |
| CN(C)CCc1c[nH]c(CCC(c2ccccc2)c2ccccc2)n1 | 7.76 | 26.3 | 0.17 | > 1.58 | 0.00251 µM | 26.3 | 0.12 µM | 0.0832 | 1.15 | 3.72 | > 1.58 | > 31.6 | < 5.8 | 51 and 55 | 6.4 | Kb [18]: 0.000776 µM and 0.00138 µM; EC50 [30]: 0.832 µM; Kb [31]: 0.0105 µM |
| CNCCc1c[nH]c(CCC(c2ccccc2)c2ccccc2)n1 | – | – | – | – | – | – | – | – | – | – | – | – | < 5.8 | 55 | 6.45 | Concentration [32]: 0.1 µM; Concentration [33]: 0.003 µM and 0.005 µM |
| CCNCCc1c[nH]c(CCC(c2ccccc2)c2ccccc2)n1 | – | – | 0.646 | > 1 | – | 31.6 | – | 0.302 | 1.02 | – | – | – | – | 44 and 47 | 5.75 | Kb ([18]; in the assay text read “at 5 nM mepyramine” for “at 100 nM mepyramine”): 0.00155 µM; Emax [34]: 89 |
